The array DNA melting data of Ke et al. (doi:10.1101/2024.01.08.574731)

How the values were obtained:
[1] = melting temperature; fluorescence melt of hairpins on a sequencing array, two-state fit, raised by 9.35 °C to match UV melts; conditions: sodium 0.088 M
Outline: (§1)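 Folding enthalpy and melting temperature come from bootstrapped two-state fits to Cy3 fluorescence of library hairpins carrying annealed Cy3 and quencher oligos on a sequenced MiSeq flow cell. Imaging was done in 50 mM Na-HEPES pH 8.0, 25 mM NaCl, stepping by 2.5 °C up to 60 °C, and signals were normalised to pre-quench Cy3 and to control constructs. Results of four replicates were combined by inverse variance, and fitted temperatures were raised by 9.35 °C to match UV melts.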

[2] = folding enthalpy; higher = less favourable; fluorescence melt of hairpins on a sequencing array, two-state fit; conditions: sodium 0.088 M
Outline: as §1

| Sequence | Tm [1] [°C] | folding enthalpy [2] [kcal/mol] |
| --- | --- | --- |
| GGTAGGCGAAAGCCGACC (((.(((....))).))) | 65.4 | -18.6 |
| GCGCGGCGAAAGCTGAGC ((.(.((....)).).)) | 63.2 | -31.1 |
| GATCCCGGATGGGATC ((((((....)))))) | 67.8 | -28 |
| GATCAATGAATTGATC ((((((....)))))) | 46.3 | -34.6 |
| GGTCAGGGAAACTTGGCC ((.((.(....).)).)) | 38.2 | -26.1 |
| GAATGTGGAAACGCATTC (((((.(....).))))) | 46 | -37.5 |
| TACCCGAAAGGGTA (((((....))))) | 66.1 | -14.4 |
| GTCAGGCGAAAGCCAGAC (((.(((....))).))) | 59.8 | -23.4 |
| GCAACGGGAAACCATTGC ((((.((....)).)))) | 41.5 | -26.8 |
| GATCAGAAGGCTGATC ((((((....)))))) | 45.8 | -29.4 |
| GCCCACCGAAAGGTGGC (((.(((....)))))) | 62.3 | -9.61 |
| GGCACTGCGAAAGCAGCC (((..(((....)))))) | 35.9 | -8.74 |
| GAAGGCGGAAACGCCTCC (.(((((....))))).) | 42.3 | -8.57 |
| GGCTGGAAACAGCC (((((....))))) | 67.5 | -30.9 |
| GCATTGCGAAAGCATCGC ((..(((....)))..)) | 52.9 | -11.8 |
| GAATACCGAAAGGTTTC (((.(((....)))))) | 39.2 | -16.5 |
| GCTACGGAAACGTAGC ((((((....)))))) | 66.5 | -42 |
| GTGCACGGAAACATGCAC (((((.(....).))))) | 47.9 | -34.6 |
| GTTGTCCGAAAGGATAAC (((.(((....))).))) | 51.9 | -44.9 |
| GTAATGCGAAAGCACTAC (((.(((....))).))) | 39.4 | -19.9 |
| GATCCTGGTAGGATC ((((((...)))))) | 54.6 | -32.6 |
| GAGGAAGGAAACTTCCCC (.(((((....))))).) | 35.2 | -11 |
| GTCTCCGAAAGGAAAGAC ((((((....)))..))) | 42.4 | -23.1 |

| Sequence | Tm [1] [°C] | folding enthalpy [2] [kcal/mol] |
| --- | --- | --- |
| GCTATAGCGAAAGCTAGC (((..(((....)))))) | 44.6 | -18 |
| GAGAGTGGAAACGCTTTC ((.((.(....).)).)) | 27.3 | -9.25 |
| GCATGTGGAAACGTATGC ((((..(....)..)))) | 41 | -26.3 |
| GAGAGCGAAAGCTACTC ((((((....))).))) | 43.7 | -14.5 |
| GATCCTGTGAAGGATC ((((((....)))))) | 58.4 | -35.4 |
| GCACGTGGAAACATGTGC ((((.((....)).)))) | 56.9 | -36.8 |
| GCTATCGAAAGATTCAGC ((((((....)))..))) | 29.6 | -11.6 |
| GCGATCGAAAGATTGCGC ((((((....)))..))) | 57.2 | -39.6 |
| GTTTGTGAAAACAAAC ((((((....)))))) | 53.7 | -37.6 |
| GCGGTCGAAAGACAGCGC ((((((....)))..))) | 69.2 | -27.7 |
| GCTTGGGGAAACTCGAGC (((.(.(....).).))) | 36.9 | -31.3 |
| GGACGTCCGAAAGGATCC (((..(((....)))))) | 25.8 | -14.9 |
| GCAAACGAAAGTTGTGC ((((((....))).))) | 43.4 | -22.6 |
| GATATCGGAAACGATGTC ((.((((....)))).)) | 46.7 | -30.7 |
| GATCTCAGTGAGATC ((((((...)))))) | 53.1 | -31.9 |
| GCTAATGGAAACGTTAGC (((((.(....).))))) | 43.9 | -29.7 |
| GATCCAGGTCTGGATC ((((((....)))))) | 55 | -37.4 |
| GTACCTGGAAACGGGTAC (((((.(....).))))) | 50.4 | -41.8 |
| GGACAAGGAAACTTGTTC (.(((((....))))).) | 43 | -25.9 |
| GCTCCCGAAAGGGCAAGC ((((((....)))..))) | 42.2 | -15.9 |
| GCTCTGCGAAAGCACAGC (((.(((....))).))) | 38.6 | -25.6 |
| GGACACGAAAGTGTATCC ((((((....)))..))) | 36.1 | -10.9 |
| GGAAGCGAAAGCTGTCC ((((((....))).))) | 47.4 | -14.5 |

| Sequence | Tm [1] [°C] | folding enthalpy [2] [kcal/mol] |
| --- | --- | --- |
| GGAAAAGAAATTTTCC ((((((....)))))) | 37.7 | -23.4 |
| GAGACGGGAAACCGTTTC ((.((((....)))).)) | 45.8 | -23.4 |
| GCCGCTGGAAACAGCAGC ((.((((....)))).)) | 50.1 | -20.1 |
| GTCGACGAAAGTCGGAC ((((((....))).))) | 58.1 | -14.3 |
| GATGCCGGAAACGACATC ((((.((....)).)))) | 48.2 | -38.3 |
| GACATTGGAAACAACGTC (((.(((....))).))) | 34 | -23.2 |
| GGTGTCGAAAGACTAACC ((((((....)))..))) | 40.4 | -20.9 |
| GTTTCCGAAAGGAGGAAC ((((((....)))..))) | 27.4 | -9.8 |
| GTCCTCTCGAAAGAGGAC (((..(((....)))))) | 58.5 | -36.2 |
| GCTTTGCGAAAGCCTAGC (((..((....))..))) | 41.1 | -13 |
| GGATGCGGAAACACATCC (((((.(....).))))) | 47.9 | -44.2 |
| GGCCGTCGAAAGACGCC (((.(((....)))))) | 62.8 | -17.2 |
| GGATGGGGAAACCTGTCC (((..((....))..))) | 41 | -29.3 |
| GATTATGAAAATAATC ((((((....)))))) | 40.1 | -29.5 |
| GCAGCCGAAAGGCTATGC ((((((....)))..))) | 47.4 | -14 |
| TCTCAGAAATGAGA (((((....))))) | 31.1 | -12.2 |
| GTGCGGGGAAACCCACAC (((.(((....))).))) | 51.6 | -37.9 |
| GATCGGCGTCCGATC ((((((...)))))) | 56.4 | -40.5 |
| GATGTCGGAAACAACATC (((((.(....).))))) | 35.7 | -28.9 |
| GATCCTTAGAAGGATC ((((((....)))))) | 50.2 | -33.8 |
| GTCGGCGGAAACGCTGAC (((.(((....))).))) | 63.1 | -39.3 |
| GCAGGCGAAAGCCACTGC ((((((....)))..))) | 48 | -15.9 |
| GCGAAGAATCGC ((((....)))) | 50.2 | -11.4 |
